Laboratory results taken from ChEMBL document CHEMBL1149154, “Comparative molecular field analysis and comparative molecular similarity indices analysis of thalidomide analogues as angiogenesis inhibitors” (2004).

Species: Rattus norvegicus
Assay: Inhibition of microvessel outgrowth in the rat aortic ring assay
Format: functional, Aorta
Design: concentration or dose not given beside the values
How it was run: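 Aortic 1 mm cross-sections from 6–8-week-old male Sprague–Dawley rats, periadventitial fat removed, embedded between Matrigel layers (37 °C, 5% CO2). Cultured 24 h in EGM-II, then switched to EBM-II with 2% FBS, amphotericin B and gentamicin. Compounds in DMSO added to medium daily for 4 days (vehicle 0.5% DMSO; carboxyamidotriazole positive control). Microvessel growth photographed on day 5.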

Compound	Inhibition
O=C1c2ccccc2C(=O)N1c1cnc(O)nc1O	5.75%
O=C1CC(N2C(=O)c3ccccc3C2=O)C(=O)N1 (centres undefined)	9.75%
O=C1c2c(F)c(F)c(F)c(F)c2C(=O)N1c1ccc(F)cc1F	39.75%
[N-]=[N+]=NCN1C(=O)CCC(N2C(=O)c3ccccc3C2=O)C1=O (centres undefined)	24.67%
CC(C)C(N)C(=O)OCN1C(=O)CCC(N2C(=O)c3ccccc3C2=O)C1=O.Cl (centres undefined)	88%
O=C1CCC(N2Cc3ccccc3C2=O)C(=O)N1 (centres undefined)	11.25%
CCC1(N2C(=O)c3c(F)c(F)c(F)c(F)c3C2=O)C(=O)NC(=O)N(c2ccccc2)C1=O (centres undefined)	75.75%
O=C1c2c(F)c(F)c(F)c(F)c2C(=O)N1c1cnc(O)nc1O	15.25%
O=C1c2cccc([N+](=O)[O-])c2C(=O)N1c1cn(-c2ccccc2)c(=O)[nH]c1=O	-23.33%
NC(=O)c1ccc[n+](CN2C(=O)CCC(N3C(=O)c4ccccc4C3=O)C2=O)c1.[Cl-] (centres undefined)	29.67%
Cl.NCC(=O)OCN1C(=O)CCC(N2C(=O)c3ccccc3C2=O)C1=O (centres undefined)	71.33%
O=C1CCC(N2C(=O)c3ccc(O)c(O)c3C2=O)C(=O)N1 (centres undefined)	10.25%
NC(Cc1ccccc1)C(=O)OCN1C(=O)CCC(N2C(=O)c3ccccc3C2=O)C1=O (centres undefined)	4%
O=C1CCC(N2C(=O)c3cc(O)c(O)cc3C2=O)C(=O)N1 (centres undefined)	38.75%
CCOCN1C(=O)CCC(N2C(=O)c3ccccc3C2=O)C1=O (centres undefined)	32%
Cc1ccc(C)c2c1C(=O)N(c1ccc(F)cc1F)C2=O	18%
NC(=O)C(CCC(=O)O)N1C(=O)c2ccccc2C1=O (centres undefined)	15.25%
O=C1c2ccccc2C(=O)N1c1ccc(F)cc1F	-4.75%
O=C(O)CN1C(=O)CCC(N2C(=O)c3ccccc3C2=O)C1=O (centres undefined)	39.75%
O=C1NC(=O)C(N2C(=O)c3ccccc3C2=O)CC1O (centres undefined)	3.75%

Compound	Inhibition
CC(C)(C)OC(=O)C(C(=O)NC(C(=O)O)C(=O)O)N1C(=O)c2ccccc2C1=O (centres undefined)	13.25%
COc1cc2c(cc1OC)C(=O)N(C1CCC(=O)NC1=O)C2=O (centres undefined)	23.25%
CC(C)(C)OC(=O)NCC(=O)OCN1C(=O)CCC(N2C(=O)c3ccccc3C2=O)C1=O (centres undefined)	40.25%
CCC1(N2C(=O)c3ccccc3C2=O)C(=O)NC(=O)N(c2ccccc2)C1=O (centres undefined)	-0.5%
O=C(O)CCC(NC(C(=O)O)N1C(=O)c2ccccc2C1=O)C(=O)O (centres undefined)	25.75%
O=C(O)CCC(C(=O)O)N1C(=O)c2ccccc2C1=O (centres undefined)	10.75%
CC(C(=O)OCN1C(=O)CCC(N2C(=O)c3ccccc3C2=O)C1=O)N(C)C(=O)OC(C)(C)C (centres undefined)	56.5%
O=C1CCC(N2C(=O)c3ccccc3C2=O)C(=O)N1CO (centres undefined)	21%
CC(C)CCCC(C)C1CCC2C3CC=C4CC(OC(=O)N5C(=O)CCC(N6C(=O)c7ccccc7C6=O)C5=O)CCC4(C)C3CCC12C (centres undefined)	50%
O=C(O)C(C(=O)O)N1C(=O)c2ccccc2C1=O	-2%
CCC1(N2C(=O)c3cccc([N+](=O)[O-])c3C2=O)C(=O)NC(=O)N(c2ccccc2)C1=O (centres undefined)	1.75%
O=C1CCC(NC(=O)C(C(=O)O)N2C(=O)c3ccccc3C2=O)C(=O)N1 (centres undefined)	11.67%
O=C1CCC(N2C(=O)c3ccccc3C2=O)C(=O)O1 (centres undefined)	42%
CC(C)(C)OC(=O)NC(Cc1ccccc1)C(=O)OCN1C(=O)CCC(N2C(=O)c3ccccc3C2=O)C1=O (centres undefined)	33.75%
CC(C)CCCC(C)C1CCC2C3CC=C4CC(OC(=O)CN5C(=O)CCC(N6C(=O)c7ccccc7C6=O)C5=O)CCC4(C)C3CCC12C (centres undefined)	25.25%
COCN1C(=O)CCC(N2C(=O)c3ccccc3C2=O)C1=O (centres undefined)	13%
NC(=O)CCC(C(=O)O)N1C(=O)c2ccccc2C1=O (centres undefined) [2-PHTHALIMIDOGLUTARAMIC ACID]	1.75%
Nc1cccc2c1C(=O)N(C1CCC(=O)NC1=O)C2=O (centres undefined) [POMALIDOMIDE]	5.5%
O=C1NCCCC1N1C(=O)c2ccccc2S1(=O)=O (centres undefined) [SUPIDIMIDE]	4.5%
